From ChEMBL document CHEMBL1134871, “N-aryl-prolyl-dipeptides as potent antagonists of VLA-4” (Bioorg Med Chem Lett, 2002)

Tests used:
Integrin alpha-4/beta-1 = Integrin alpha-4/beta-1 (Homo sapiens, UniProt P05556+P13612); assay: Inhibition of [125I]VCAM-Ig binding to human integrin alpha4-beta1 (VLA-4) of Jurkat cells; assay type: cell-based
Procedure, shortened: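 Filtered, washed, and bound radiolabel counted by scintillation. DMSO wells set 0% inhibition; cell-free wells set 100%. IC50 from ten-point titration by four-parameter fit, run in duplicate.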

[1] = Oral bioavailability in rat (Sprague-Dawley) (dose 1 mg/kg i.v.); assay type: ADME, organism-based; details: in vivo, 2 mg/kg
Procedure, shortened: (§1)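 Sprague–Dawley rats given 1 mg/kg iv and 2 mg/kg po. Plasma half-life taken over 0–8 h.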

[2] = Plasma clearance rate in Sprague-Dawley rats; assay type: ADME, organism-based; details: rat, read-out: Clp; procedure, shortened: as §1
Integrin alpha-4/beta-7 = biological target: T1, Integrin alpha-4/beta-7 (Homo sapiens, UniProt P13612+P26010); assay: Inhibition of [125I]MAdCAM-Ig binding to human integrin alpha4-beta7 of RPMI-8866 cells; assay type: cell-based
T1 sequence (P13612 whole entry): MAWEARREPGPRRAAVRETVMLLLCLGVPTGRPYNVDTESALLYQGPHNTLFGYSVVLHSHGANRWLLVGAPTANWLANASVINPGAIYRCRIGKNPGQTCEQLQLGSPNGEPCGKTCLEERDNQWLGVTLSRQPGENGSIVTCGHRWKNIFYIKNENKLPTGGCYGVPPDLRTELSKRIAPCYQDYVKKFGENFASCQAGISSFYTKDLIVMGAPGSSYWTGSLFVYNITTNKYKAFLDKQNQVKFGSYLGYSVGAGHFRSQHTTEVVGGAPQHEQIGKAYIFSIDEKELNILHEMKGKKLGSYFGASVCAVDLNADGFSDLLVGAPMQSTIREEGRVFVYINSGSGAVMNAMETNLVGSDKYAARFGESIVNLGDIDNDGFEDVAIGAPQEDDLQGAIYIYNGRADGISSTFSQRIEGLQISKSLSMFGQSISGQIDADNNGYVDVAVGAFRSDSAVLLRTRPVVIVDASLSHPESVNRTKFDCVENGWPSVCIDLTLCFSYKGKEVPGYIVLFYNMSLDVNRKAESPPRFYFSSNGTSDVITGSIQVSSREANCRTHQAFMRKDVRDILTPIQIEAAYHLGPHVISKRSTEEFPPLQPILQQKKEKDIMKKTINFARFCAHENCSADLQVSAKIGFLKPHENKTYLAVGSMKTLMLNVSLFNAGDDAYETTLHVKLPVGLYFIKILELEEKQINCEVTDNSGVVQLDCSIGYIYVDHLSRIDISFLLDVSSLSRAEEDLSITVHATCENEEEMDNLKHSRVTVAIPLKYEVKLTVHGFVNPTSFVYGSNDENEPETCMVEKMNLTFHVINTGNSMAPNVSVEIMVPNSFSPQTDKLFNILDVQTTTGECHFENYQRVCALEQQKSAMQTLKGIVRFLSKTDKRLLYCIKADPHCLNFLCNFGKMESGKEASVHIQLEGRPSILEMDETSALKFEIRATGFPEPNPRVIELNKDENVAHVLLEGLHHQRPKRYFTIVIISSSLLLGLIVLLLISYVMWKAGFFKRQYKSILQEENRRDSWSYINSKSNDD
T1 sequence (P26010 whole entry): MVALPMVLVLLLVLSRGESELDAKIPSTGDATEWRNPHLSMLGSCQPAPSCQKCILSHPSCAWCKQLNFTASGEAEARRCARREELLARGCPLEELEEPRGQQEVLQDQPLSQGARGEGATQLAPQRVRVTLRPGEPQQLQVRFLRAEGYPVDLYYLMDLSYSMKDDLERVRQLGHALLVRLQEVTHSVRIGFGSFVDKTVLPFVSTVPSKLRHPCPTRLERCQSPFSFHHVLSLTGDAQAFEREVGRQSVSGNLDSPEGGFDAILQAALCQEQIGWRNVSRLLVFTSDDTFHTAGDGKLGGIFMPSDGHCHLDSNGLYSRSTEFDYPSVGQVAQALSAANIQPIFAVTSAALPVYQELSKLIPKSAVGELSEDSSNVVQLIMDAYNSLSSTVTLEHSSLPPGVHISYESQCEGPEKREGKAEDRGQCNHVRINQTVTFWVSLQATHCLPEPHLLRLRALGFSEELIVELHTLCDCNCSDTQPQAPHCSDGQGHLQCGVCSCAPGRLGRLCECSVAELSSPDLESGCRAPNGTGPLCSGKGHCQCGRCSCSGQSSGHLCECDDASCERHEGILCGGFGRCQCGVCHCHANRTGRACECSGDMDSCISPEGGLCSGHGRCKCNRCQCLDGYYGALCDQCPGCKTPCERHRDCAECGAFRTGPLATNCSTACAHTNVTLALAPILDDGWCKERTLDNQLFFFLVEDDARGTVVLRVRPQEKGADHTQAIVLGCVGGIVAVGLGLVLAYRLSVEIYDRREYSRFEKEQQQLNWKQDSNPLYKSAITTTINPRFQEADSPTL

[3] = Plasma half-life was determined in Sprague-Dawley rats after 0-8 hr of administration; assay type: ADME, organism-based; details: rat; procedure, shortened: as §1

Integrin alpha-4/beta-1, sequence (P05556 whole entry, one chain of several): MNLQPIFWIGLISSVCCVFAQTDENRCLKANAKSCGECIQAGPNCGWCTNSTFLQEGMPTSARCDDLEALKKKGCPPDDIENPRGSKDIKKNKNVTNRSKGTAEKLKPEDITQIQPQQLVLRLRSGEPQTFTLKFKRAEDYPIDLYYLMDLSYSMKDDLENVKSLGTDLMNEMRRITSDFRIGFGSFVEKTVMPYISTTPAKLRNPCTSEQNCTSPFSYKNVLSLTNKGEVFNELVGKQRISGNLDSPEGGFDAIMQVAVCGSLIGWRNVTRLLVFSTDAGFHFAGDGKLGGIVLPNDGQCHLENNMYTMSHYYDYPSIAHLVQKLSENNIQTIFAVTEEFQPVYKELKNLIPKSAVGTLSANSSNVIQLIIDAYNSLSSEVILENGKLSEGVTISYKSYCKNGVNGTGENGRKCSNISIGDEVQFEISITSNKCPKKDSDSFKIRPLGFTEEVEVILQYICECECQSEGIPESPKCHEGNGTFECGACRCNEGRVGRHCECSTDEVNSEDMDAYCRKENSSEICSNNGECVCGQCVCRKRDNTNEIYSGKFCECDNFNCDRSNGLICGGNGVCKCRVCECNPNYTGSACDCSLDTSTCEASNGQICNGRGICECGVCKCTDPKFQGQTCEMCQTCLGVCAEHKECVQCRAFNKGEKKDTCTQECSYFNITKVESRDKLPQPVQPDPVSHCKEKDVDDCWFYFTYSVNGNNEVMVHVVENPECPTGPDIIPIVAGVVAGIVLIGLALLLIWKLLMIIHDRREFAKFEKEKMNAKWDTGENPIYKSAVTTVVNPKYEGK

SMILES | IC50 (Integrin alpha-4/beta-1) [nM] | bioavailability [1] [%] | clearance [2] [mL/min/kg] | IC50 (Integrin alpha-4/beta-7) [nM] | half-life [3] [min]
COc1cccc(N2CCC[C@H]2C(=O)N[C@@H](Cc2ccc(-c3c(OC)cccc3OC)cc2)C(=O)O)c1 | 0.41 | 3 | 64 | 5.8 | 42
COc1cccc(OC)c1-c1ccc(C[C@H](NC(=O)[C@@H]2CCCN2c2ccccn2)C(=O)O)cc1 | 1.9 | 2 | 29 | 18 | 18
COc1cccc(OC)c1-c1ccc(C[C@H](NC(=O)[C@@H]2CCCN2c2cncnc2)C(=O)O)cc1 | 0.73 |  |  | 18.8 | 
COc1cccc(OC)c1-c1ccc(C[C@H](NC(=O)[C@@H]2CCCN2c2ccccc2)C(=O)O)cc1 | 0.61 | 14 | 78 | 21 | 36
COc1cccc(OC)c1-c1ccc(C[C@H](NC(=O)[C@@H]2CCCN2c2ccc([N+](=O)[O-])cc2)C(=O)O)cc1 | 1.1 | < 1 | > 100 | 17.1 | 84
COc1cccc(OC)c1-c1ccc(CC(NC(=O)C2(c3ccccc3)CCCC2)C(=O)O)cc1 (stereo unspecified) | 3.2 | 55 | 22 | 110 | 
COc1cccc(OC)c1-c1ccc(C[C@H](NC(=O)[C@@H]2CCCN2c2cncc3ccccc23)C(=O)O)cc1 | 1.1 |  |  | 45 | 

Now those with a lower IC50 (Integrin alpha-4/beta-1), led by results:

IC50 (Integrin alpha-4/beta-1) [nM] | bioavailability [1] [%] | clearance [2] [mL/min/kg] | IC50 (Integrin alpha-4/beta-7) [nM] | half-life [3] [min] | SMILES
0.11 | 22 | 122 | 5 |  | COc1cccc(OC)c1-c1ccc(CC(NC(=O)C2(S(=O)(=O)c3ccccc3)CCCC2)C(=O)O)cc1 (stereo unspecified)
0.37 | < 1 | 69 | 3.5 | 18 | COc1cccc(OC)c1-c1ccc(C[C@H](NC(=O)[C@@H]2CCCN2c2ccccc2C#N)C(=O)O)cc1
0.38 |  |  | 17 |  | COc1cccc(OC)c1-c1ccc(C[C@H](NC(=O)[C@@H]2CCCN2c2cc([N+](=O)[O-])cc([N+](=O)[O-])n2)C(=O)O)cc1
0.05 | 2 | 127 | 2.5 | 36 | COc1cccc(OC)c1-c1ccc(CC(NC(=O)C2CCCN2S(=O)(=O)c2ccccc2)C(=O)O)cc1 (stereo unspecified)
0.34 | < 1 | 43 | 5.5 | 12 | COc1cccc(OC)c1-c1ccc(C[C@H](NC(=O)[C@@H]2CCCN2c2cccnc2)C(=O)O)cc1
0.17 |  |  | 8.9 |  | COc1cccc(OC)c1-c1ccc(C[C@H](NC(=O)[C@@H]2CCCN2c2cnccn2)C(=O)O)cc1
